As a reminder, the IC50 is the point on the concentration scale where inhibition reaches its midpoint. A high value points to weaker potency in that assay.

Data set [1] deals with T1, Aromatase (Homo sapiens, UniProt P11511).
T1 sequence (P11511 whole entry): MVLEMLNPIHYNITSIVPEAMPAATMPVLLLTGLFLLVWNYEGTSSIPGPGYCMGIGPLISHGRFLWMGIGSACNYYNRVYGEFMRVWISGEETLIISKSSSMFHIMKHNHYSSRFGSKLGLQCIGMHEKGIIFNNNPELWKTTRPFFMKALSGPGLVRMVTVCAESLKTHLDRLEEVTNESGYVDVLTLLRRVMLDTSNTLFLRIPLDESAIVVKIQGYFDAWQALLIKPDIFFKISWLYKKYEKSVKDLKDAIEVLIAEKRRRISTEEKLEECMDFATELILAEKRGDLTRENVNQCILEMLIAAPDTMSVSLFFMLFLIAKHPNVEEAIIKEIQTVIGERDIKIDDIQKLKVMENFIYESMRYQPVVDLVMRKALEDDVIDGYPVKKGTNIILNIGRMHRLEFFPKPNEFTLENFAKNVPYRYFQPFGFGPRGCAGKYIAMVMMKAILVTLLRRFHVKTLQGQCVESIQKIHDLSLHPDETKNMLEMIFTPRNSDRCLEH
As to the kind of experiment: Inhibition of human placental microsome aromatase after 30 mins by ELISA. In short, it runs like this: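 Aromatase (P450 arom) source: human placental microsomes. Activity read as estrone formed, quantified by a commercial estrone enzyme immunoassay (ELISA). Values are means of at least three experiments, each run in triplicate.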
Background: An ELISA detects its analyte on a solid surface through an enzyme-linked reagent.

Data set [2] has as its target T1, Aromatase. In words: Ratio of letrozole IC50 to compound IC50 for human placental microsome aromatase. In short, it runs like this:
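Both IC50s come from the human placental microsome aromatase assay with estrone measured by ELISA. Each IC50 is the mean of at least three experiments, each run in triplicate.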

The compound `COc1ccc2cc(Cn3ccnc3)n(-c3ccc(F)cc3)c2c1` had an IC50 against Aromatase [1] of 48.9 nM. On Aromatase [2], the “Ratio IC50” value was 0.3378.
In turn, `COc1ccc(-n2c(Cn3ccnc3)cc3ccc(Cl)cc32)cc1` showed an IC50 at Aromatase [1] of 203 nM. For the same compound, on Aromatase [2], the “Ratio IC50” value is recorded as 0.0813.
`COc1ccc(-n2c(Cn3ccnc3)cc3ccccc32)cc1`: the midpoint of inhibition against Aromatase [1], the IC50, lay at 77.4 nM. Moreover, the “Ratio IC50” value on Aromatase [2] worked out at 0.2137.
In turn, `Cc1ccc2cc(Cn3ccnc3)n(-c3ccccc3)c2c1` displayed a half-inhibitory concentration (IC50) against Aromatase [1] of 21.4 nM. In addition, the “Ratio IC50” value on Aromatase [2] is 0.7728.
Compound `COc1ccc(-n2c(Cn3ccnc3)cc3ccc(C)cc32)cc1` yielded an IC50 on Aromatase [1] of 139 nM. The “Ratio IC50” value on Aromatase [2] is 0.1192.
`Cc1ccc2cc(Cn3ccnc3)n(-c3ccc(C#N)cc3)c2c1`: on Aromatase [1], the IC50 came out at 27 nM. The “Ratio IC50” value at Aromatase [2] is reported as 0.612.

Source of the values: ChEMBL document CHEMBL2331099, “Design, synthesis and aromatase inhibitory activities of novel indole-imidazole derivatives” (Bioorg Med Chem Lett, 2013).
